Test results reported in ChEMBL document CHEMBL5653631, “A Potent and Selective ULK1 Inhibitor Suppresses Autophagy and Sensitizes Cancer Cells to Nutrient Stress” (iScience, 2018).
One block for each compound: values may come before it.

Key:
[1] = target: T1, Serine/threonine-protein kinase NLK (Homo sapiens) (UniProt Q9UBE8); assay: Inhibition of human recombinant NLK at 500 nM in presence of ATP by radiometric assay relative to control
T1 sequence (whole entry): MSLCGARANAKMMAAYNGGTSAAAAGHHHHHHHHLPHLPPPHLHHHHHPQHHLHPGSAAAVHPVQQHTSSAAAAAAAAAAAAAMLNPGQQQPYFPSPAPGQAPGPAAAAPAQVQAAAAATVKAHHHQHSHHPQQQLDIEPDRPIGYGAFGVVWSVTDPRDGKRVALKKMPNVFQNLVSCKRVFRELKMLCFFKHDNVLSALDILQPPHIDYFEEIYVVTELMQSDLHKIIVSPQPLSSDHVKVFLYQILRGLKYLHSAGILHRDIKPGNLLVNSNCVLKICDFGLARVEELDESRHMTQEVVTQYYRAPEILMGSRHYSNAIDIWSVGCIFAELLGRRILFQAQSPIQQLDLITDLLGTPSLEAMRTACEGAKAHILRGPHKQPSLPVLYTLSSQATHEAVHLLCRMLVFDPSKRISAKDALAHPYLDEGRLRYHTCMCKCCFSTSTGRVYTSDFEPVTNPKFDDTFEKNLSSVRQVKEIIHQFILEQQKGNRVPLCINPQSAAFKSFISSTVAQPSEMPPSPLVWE

[2] = target: Tau-tubulin kinase 2 (Homo sapiens) (UniProt Q6IQ55); assay: Inhibition of human recombinant TTBK2 at 500 nM in presence of ATP by radiometric assay relative to control
[3] = target: Serine/threonine-protein kinase tousled-like 2 (Homo sapiens) (UniProt Q86UE8); assay: Inhibition of human recombinant TLK2 at 500 nM related to control ULK1
[4] = target: Tyrosine-protein kinase BTK (Homo sapiens) (UniProt Q06187); assay: Inhibition of human recombinant BTK at 500 nM related to control ULK1
[5] = target: Platelet-derived growth factor receptor beta (Homo sapiens) (UniProt P09619); assay: Inhibition of human recombinant PDGFRb at 500 nM related to control ULK1
[6] = target: Serine/threonine-protein kinase N2 (Homo sapiens) (UniProt Q16513); assay: Inhibition of human recombinant PKN2 at 15 nM related to control ULK1
[7] = target: T2, Protein kinase C zeta type (Homo sapiens) (UniProt Q05513); assay: Inhibition of human recombinant PKCz at 15 nM related to control ULK1
T2 sequence (whole entry): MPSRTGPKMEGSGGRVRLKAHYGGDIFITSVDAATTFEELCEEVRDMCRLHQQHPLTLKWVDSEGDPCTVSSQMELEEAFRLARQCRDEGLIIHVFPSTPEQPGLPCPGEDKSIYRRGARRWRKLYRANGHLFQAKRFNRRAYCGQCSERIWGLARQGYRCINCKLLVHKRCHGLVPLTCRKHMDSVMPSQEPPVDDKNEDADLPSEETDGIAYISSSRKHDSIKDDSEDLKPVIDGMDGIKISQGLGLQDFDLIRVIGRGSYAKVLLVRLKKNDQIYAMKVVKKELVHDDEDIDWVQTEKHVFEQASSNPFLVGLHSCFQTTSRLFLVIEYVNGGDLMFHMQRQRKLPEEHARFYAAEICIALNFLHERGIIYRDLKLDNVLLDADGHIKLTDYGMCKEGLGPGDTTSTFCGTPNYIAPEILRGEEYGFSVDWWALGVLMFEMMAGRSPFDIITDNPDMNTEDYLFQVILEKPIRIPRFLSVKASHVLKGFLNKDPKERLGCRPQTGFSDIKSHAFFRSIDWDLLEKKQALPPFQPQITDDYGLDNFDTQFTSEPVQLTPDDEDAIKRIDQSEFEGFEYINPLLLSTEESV

[8] = target: T3, Tyrosine-protein kinase ITK/TSK (Homo sapiens) (UniProt Q08881); assay: Inhibition of human recombinant ITK at 40 nM related to control ULK1
T3 sequence (whole entry): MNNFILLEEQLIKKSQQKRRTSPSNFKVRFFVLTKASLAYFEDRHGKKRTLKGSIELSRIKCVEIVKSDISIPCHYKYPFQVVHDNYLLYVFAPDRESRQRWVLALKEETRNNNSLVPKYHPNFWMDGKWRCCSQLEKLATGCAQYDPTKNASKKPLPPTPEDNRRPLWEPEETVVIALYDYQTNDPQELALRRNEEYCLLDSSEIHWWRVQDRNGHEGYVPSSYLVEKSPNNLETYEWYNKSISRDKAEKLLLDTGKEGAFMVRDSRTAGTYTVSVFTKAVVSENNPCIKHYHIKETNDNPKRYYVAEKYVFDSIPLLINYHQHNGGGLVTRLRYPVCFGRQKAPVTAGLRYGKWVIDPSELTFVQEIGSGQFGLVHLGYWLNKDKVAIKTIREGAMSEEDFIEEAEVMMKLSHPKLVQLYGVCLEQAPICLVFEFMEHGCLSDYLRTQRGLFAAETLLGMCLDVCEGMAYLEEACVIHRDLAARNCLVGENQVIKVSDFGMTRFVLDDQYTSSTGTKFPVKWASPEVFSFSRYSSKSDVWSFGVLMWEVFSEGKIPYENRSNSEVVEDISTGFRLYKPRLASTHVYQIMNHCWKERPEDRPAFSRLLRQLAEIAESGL

[9] = target: T4, Activin receptor type-1 (Homo sapiens) (UniProt Q04771); assay: Inhibition of human recombinant ALK2 at 40 nM related to control ULK1
T4 sequence (whole entry): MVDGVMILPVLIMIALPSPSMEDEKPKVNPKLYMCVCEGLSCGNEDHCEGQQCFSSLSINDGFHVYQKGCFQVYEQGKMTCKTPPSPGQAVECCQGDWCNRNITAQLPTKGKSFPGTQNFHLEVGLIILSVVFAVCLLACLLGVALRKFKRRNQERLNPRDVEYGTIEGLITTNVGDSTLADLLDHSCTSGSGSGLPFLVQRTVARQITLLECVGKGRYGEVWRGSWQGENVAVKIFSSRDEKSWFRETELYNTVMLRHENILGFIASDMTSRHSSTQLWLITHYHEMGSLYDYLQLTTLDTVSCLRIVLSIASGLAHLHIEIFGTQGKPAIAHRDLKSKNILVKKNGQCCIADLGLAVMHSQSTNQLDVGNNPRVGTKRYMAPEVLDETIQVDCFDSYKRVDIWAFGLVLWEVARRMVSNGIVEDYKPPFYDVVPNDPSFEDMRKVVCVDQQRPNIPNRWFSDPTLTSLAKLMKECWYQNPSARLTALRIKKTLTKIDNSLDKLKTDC
Procedure, shortened: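 Radiometric activity assays in a panel of 327 human recombinant kinases, each run in duplicate at one inhibitor concentration. Activity remaining is expressed as percent of vehicle control, and percent inhibition is calculated as 100% minus percent activity remaining.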

[10] = target: Serine/threonine-protein kinase SIK2 (Homo sapiens) (UniProt Q9H0K1); assay: Inhibition of human recombinant QIK at 40 nM related to control ULK1
[11] = target: Calcium/calmodulin-dependent protein kinase type 1B (Homo sapiens) (UniProt Q6P2M8); assay: Inhibition of human recombinant CaMK1b at 40 nM in presence of ATP by radiometric assay relative to control
Sequence of Calcium/calmodulin-dependent protein kinase type 1B (Homo sapiens) (Q6P2M8 whole entry): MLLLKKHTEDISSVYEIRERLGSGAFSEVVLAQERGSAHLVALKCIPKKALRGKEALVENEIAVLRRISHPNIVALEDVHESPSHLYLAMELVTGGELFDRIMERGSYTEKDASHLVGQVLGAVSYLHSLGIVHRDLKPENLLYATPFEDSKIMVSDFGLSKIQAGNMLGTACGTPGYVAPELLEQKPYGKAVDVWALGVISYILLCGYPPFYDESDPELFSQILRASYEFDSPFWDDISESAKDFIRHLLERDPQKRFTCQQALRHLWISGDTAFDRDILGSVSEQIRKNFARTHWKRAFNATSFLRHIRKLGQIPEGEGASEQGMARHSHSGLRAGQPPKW

Sequence of Tyrosine-protein kinase BTK (Homo sapiens) (Q06187 whole entry): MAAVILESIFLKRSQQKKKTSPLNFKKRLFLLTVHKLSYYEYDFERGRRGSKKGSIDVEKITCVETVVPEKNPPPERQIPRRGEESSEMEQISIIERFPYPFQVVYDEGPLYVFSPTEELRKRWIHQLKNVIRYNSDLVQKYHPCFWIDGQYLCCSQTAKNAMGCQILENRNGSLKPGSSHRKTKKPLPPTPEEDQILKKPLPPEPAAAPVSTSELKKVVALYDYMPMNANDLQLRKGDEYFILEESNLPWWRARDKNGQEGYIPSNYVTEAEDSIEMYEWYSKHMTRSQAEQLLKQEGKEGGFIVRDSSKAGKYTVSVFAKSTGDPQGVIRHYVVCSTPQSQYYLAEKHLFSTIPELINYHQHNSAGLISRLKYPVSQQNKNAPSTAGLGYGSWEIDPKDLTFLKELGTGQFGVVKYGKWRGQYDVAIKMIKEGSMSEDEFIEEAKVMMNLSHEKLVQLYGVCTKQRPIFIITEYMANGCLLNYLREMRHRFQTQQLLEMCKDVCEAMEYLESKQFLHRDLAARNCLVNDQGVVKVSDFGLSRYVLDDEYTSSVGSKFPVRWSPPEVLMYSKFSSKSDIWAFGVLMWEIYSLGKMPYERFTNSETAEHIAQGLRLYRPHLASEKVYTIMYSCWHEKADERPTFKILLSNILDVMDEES
Sequence of Platelet-derived growth factor receptor beta (Homo sapiens) (P09619 whole entry): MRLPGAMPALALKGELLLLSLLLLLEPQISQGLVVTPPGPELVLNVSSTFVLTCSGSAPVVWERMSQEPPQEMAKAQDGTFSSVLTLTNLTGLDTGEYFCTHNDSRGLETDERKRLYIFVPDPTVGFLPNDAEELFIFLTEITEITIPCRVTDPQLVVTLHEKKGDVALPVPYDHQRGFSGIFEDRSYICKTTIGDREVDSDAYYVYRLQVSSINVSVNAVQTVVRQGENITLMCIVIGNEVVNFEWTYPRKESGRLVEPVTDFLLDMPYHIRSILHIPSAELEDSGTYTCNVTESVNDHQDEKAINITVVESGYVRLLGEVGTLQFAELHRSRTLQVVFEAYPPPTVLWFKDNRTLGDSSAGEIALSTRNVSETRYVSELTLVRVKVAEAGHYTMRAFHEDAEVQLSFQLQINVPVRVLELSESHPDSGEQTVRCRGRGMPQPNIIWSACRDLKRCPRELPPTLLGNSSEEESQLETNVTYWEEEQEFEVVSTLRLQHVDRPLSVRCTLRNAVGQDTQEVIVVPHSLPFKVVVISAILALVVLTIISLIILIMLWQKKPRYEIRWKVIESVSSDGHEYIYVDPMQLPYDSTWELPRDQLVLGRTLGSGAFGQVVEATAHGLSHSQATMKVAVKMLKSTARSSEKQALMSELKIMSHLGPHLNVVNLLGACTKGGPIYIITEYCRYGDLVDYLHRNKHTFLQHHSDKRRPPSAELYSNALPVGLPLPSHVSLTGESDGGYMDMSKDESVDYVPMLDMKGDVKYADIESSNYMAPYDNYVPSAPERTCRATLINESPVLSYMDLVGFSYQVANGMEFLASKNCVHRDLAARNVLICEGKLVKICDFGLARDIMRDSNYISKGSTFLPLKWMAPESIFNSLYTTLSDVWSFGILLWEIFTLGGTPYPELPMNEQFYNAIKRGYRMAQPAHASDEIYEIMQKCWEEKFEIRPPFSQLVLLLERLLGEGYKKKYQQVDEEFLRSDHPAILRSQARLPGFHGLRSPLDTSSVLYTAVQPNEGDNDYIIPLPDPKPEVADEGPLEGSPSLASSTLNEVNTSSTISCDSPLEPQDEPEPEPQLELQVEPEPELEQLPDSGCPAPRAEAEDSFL
Sequence of Serine/threonine-protein kinase tousled-like 2 (Homo sapiens) (Q86UE8 whole entry, looked up): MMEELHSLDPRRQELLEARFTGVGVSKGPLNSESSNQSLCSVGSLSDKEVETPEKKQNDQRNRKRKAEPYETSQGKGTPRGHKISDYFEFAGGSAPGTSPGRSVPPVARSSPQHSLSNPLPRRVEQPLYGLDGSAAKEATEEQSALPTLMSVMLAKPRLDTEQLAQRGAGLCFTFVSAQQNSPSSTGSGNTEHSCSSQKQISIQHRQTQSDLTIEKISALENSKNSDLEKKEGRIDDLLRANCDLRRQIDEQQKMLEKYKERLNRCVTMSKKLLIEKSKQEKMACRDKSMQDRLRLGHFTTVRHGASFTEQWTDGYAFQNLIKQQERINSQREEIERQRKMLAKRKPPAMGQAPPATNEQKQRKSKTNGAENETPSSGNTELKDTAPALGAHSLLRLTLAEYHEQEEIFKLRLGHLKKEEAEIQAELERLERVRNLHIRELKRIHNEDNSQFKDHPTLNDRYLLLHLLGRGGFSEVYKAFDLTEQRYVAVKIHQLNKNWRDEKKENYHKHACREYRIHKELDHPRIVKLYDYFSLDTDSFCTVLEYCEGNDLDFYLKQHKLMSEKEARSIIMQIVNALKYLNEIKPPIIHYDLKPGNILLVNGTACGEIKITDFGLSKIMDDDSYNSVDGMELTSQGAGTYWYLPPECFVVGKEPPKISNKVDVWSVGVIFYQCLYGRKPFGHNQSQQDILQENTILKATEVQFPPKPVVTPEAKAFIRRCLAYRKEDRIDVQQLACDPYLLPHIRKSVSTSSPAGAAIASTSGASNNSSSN
Sequence of Serine/threonine-protein kinase SIK2 (Homo sapiens) (Q9H0K1 whole entry, looked up): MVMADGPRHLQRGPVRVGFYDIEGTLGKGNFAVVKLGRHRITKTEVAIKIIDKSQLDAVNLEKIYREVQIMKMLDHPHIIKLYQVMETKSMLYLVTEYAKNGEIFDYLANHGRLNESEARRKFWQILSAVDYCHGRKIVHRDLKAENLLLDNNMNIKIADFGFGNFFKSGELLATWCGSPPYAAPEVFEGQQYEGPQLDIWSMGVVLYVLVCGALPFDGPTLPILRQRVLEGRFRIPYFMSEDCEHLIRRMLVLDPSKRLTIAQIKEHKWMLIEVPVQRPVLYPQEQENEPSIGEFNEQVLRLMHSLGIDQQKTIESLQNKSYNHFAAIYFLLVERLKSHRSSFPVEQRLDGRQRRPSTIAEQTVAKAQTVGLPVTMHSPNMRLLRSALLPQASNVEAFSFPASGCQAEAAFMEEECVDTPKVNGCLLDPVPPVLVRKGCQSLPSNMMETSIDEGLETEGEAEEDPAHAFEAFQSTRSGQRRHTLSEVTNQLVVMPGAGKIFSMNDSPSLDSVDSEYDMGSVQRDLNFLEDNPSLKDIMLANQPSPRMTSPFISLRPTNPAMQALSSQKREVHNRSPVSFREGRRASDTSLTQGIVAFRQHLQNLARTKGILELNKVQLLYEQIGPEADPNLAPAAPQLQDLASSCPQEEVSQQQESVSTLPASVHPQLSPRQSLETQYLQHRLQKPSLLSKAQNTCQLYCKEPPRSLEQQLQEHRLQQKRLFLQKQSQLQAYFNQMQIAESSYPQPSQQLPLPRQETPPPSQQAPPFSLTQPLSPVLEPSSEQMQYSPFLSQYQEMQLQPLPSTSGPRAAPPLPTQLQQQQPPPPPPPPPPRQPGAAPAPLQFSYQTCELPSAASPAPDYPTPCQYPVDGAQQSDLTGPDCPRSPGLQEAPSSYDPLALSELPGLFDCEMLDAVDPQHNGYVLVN
Sequence of Serine/threonine-protein kinase N2 (Homo sapiens) (Q16513 whole entry, looked up): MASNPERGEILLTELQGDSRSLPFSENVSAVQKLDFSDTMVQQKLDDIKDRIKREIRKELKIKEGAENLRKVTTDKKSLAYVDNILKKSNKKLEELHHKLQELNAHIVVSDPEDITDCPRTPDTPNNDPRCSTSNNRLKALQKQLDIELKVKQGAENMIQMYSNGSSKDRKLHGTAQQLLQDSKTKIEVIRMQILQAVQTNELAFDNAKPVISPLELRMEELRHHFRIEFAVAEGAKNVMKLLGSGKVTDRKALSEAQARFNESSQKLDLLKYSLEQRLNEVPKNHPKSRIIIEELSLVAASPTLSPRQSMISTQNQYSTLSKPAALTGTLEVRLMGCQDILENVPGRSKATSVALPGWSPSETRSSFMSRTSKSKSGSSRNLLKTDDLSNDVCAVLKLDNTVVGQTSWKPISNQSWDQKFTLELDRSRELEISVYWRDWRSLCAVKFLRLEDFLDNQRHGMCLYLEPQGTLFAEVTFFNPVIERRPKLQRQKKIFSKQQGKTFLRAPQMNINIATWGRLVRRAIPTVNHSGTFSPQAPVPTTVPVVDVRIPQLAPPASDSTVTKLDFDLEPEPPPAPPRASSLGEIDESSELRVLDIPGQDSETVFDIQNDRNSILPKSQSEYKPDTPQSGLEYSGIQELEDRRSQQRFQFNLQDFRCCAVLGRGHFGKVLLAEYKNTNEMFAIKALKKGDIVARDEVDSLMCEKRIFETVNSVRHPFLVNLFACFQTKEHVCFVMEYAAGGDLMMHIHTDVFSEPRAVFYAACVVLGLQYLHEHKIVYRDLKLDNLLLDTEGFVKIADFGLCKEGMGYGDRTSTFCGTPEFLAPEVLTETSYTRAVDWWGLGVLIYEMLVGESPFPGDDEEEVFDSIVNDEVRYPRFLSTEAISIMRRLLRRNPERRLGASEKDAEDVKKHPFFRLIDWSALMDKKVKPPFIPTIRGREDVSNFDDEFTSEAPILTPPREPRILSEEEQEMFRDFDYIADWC

inhibition [1]: 4%
inhibition [2]: 6%
fold change (FC) [3]: 0
fold change (FC) [4]: 0
fold change (FC) [5]: 0
SMILES: CNC(=O)c1ccccc1Oc1nc(Nc2cc(OC)c(OC)c(OC)c2)ncc1Br

fold change (FC) [6]: 0
fold change (FC) [7]: 0
SMILES: CC(C)[C@H](NC(=O)c1cc(-c2cnn3cc(-c4ccc(OCCN5CCCCC5)cc4)cnc23)cs1)C(F)(F)F

fold change (FC) [8]: 0
fold change (FC) [9]: 0.77
fold change (FC) [10]: 0.74
inhibition [11]: 0%
SMILES: O=C(N[C@@H](C1CC1)C(F)(F)F)c1cc(-c2cnn3cc(-c4ccc(F)cc4)cnc23)cs1
